How the values were obtained:
[1] = molecular target: Neuronal acetylcholine receptor; format: tissue-based, Brain
[2] = molecular target: Neuronal acetylcholine receptor
[3] = molecular target: T1, Neuronal acetylcholine receptor (Rattus norvegicus) (UniProt P04757+P09483+P12389+P12390+P12392+P43144+Q9JLB5+P12391+P43143+P20420+Q05941)
[4] = molecular target: T1, Neuronal acetylcholine receptor (Rattus norvegicus); test: Compounds was evaluate for their ability to enhance (+/-)-[3H]nicotine binding at a dose range 10 E -12- 10 E -5 M was reported; format: protein-complex assay
Outline: (§1)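 Whole-brain P2 fraction from female Sprague-Dawley rats (200–300 g), prepared at 4 °C, ~2 mg protein per tube. […] Nonspecific binding defined with 10^-2 M (-)-nicotine. Triplicates, usually four homogenates. Enhancement assessed by two-way ANOVA or pooled t-test.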

[5] = molecular target: T1, Neuronal acetylcholine receptor (Rattus norvegicus); test: Compounds was evaluate for their ability to enhance (+/-)-[3H]nicotine binding at a dose range 10 E -10 - 10 E -6 M was reported; format: protein-complex assay
Outline: as §1

[6] = molecular target: T1, Neuronal acetylcholine receptor (Rattus norvegicus); remark: listed apart in the source
[7] = molecular target: Neuronal acetylcholine receptor; test: Compound was evaluated for ability to enhance the binding of (+/-)-[3H]nicotine to the rat brain P2 fraction at binding site 1; format: tissue-based
Outline: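 Whole-brain P2 fraction from female Sprague-Dawley rats (200–300 g), prepared at 4 °C, ~2 mg protein per tube. Triplicates, usually four homogenates. Enhancement assessed by two-way ANOVA or pooled t-test.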

[8] = molecular target: T1, Neuronal acetylcholine receptor (Rattus norvegicus); test: Compounds was evaluate for their ability to enhance (+/-)-[3H]nicotine binding at a dose range 10 E -10 - 10 E -5 M was reported; format: protein-complex assay
Outline: as §1

[9] = molecular target: T1, Neuronal acetylcholine receptor (Rattus norvegicus); test: Compounds was evaluate for their ability to enhance (+/-)-[3H]nicotine binding at a dose range 2.5*10e-9-2.5*10e-5 M was reported; format: protein-complex assay
Outline: as §1

[10] = molecular target: T1, Neuronal acetylcholine receptor (Rattus norvegicus); test: Compounds was evaluate for their ability to enhance (+/-)-[3H]nicotine binding at a dose range 10 E -10 - 10 E -7 M was reported; format: protein-complex assay
Outline: (§2)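 Bound ligand collected on poly-L-lysine-soaked glass-fibre filters, washed with cold Hepes and counted by liquid scintillation. Nonspecific binding defined with 10^-2 M (-)-nicotine. Triplicates, usually four homogenates. Enhancement tested by two-way ANOVA with linear/quadratic dose components, or pooled t-test.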

[11] = molecular target: Neuronal acetylcholine receptor; test: Compounds was evaluated in vitro for ability to enhance and inhibit the binding of (+/-)-[3H]nicotine to the rat brain P2 fraction at binding site 1; 10e-10-10e-3
Outline: as §1

[12] = molecular target: Neuronal acetylcholine receptor; format: tissue-based, Brain; remark: listed apart in the source
[13] = molecular target: T1, Neuronal acetylcholine receptor (Rattus norvegicus); test: Compounds was evaluated for their ability to enhance (+/-)-[3H]nicotine binding at a dose range 10 E -9 - 10 E -6 M was reported; format: protein-complex assay
Outline: as §2

[14] = molecular target: T1, Neuronal acetylcholine receptor (Rattus norvegicus); remark: listed apart in the source
[15] = molecular target: T1, Neuronal acetylcholine receptor (Rattus norvegicus); remark: listed apart in the source
[16] = molecular target: T1, Neuronal acetylcholine receptor (Rattus norvegicus); remark: listed apart in the source
[17] = molecular target: T1, Neuronal acetylcholine receptor (Rattus norvegicus); test: Compounds was evaluate for their ability to enhance (+/-)-[3H]nicotine binding at a dose range 10 E -8 - 10 E -4 M was reported; format: protein-complex assay
Outline: as §1

In the case of `c1ccncc1` [PYRIDINE], the Kd [1] is reported as 3300 µM.

`Cc1ccccn1` was tested, and the Kd [1] was 0.05 µM, the Kd [2] was 64000 µM and the Mean enhancement of binding [3] was 20.7.

With `CN1[C@@H]2CC[C@H]1C[C@@H](OC(=O)C(CO)c1ccccc1)C2` (stereo not given in full) the Mean enhancement of binding [4] was 14.9.

`CN1CCCC1` [N-METHYL PYRROLIDINE (NMP)] was tested, and the Kd [1] was 52 µM and the Mean enhancement of binding [5] was 4.1.

`OC1CCNCC1` showed a Kd [1] of 3000 µM and a Mean enhancement of binding [6] of 4.

With `Cc1cccnc1` [3-METHYLPYRIDINE] the Kd [7] was 1800 µM.

`CCc1ccncc1` gave a Kd [1] of 87 µM.

`CN1CCCCC1` was tested, and the Kd [1] was 1200 µM and the Mean enhancement of binding [8] was 10.

`CCc1cccnc1` was tested, and the Kd [1] was 9.5 µM and the Mean enhancement of binding [5] was 5.4.

`Cc1cccc(C)n1` was tested, and the Kd [1] was 10000 µM and the Mean enhancement of binding [6] was 3.1.

With `CNC1(C)C2CCC(C2)C1(C)C` (stereo not given) the Mean enhancement of binding [9] was 16.4.

`Oc1ccccn1` gave a Kd [1] of 880 µM and a Mean enhancement of binding [6] of 10.

`Nc1ccccn1` [2-AMINOPYRIDINE] was tested, and the Kd [1] was 200 µM and the Mean enhancement of binding [10] was 12.4.

In the case of `CN1CCC(O)CC1`, the Kd [1] is reported as 3400 µM and the Mean enhancement of binding [6] is reported as 13.

Compound `Nc1cccnc1` has a Kd [1] of 380 µM and a Mean enhancement of binding [5] of 2.4.

In the case of `CCC1CCCCN1` (stereo not given), the Kd [1] is reported as 7900 µM.

`OC1CCCNC1` (stereo not given) showed a Kd [1] of 820 µM and a Mean enhancement of binding [6] of 8.6.

Work on `CCN1CCCCC1` yielded a Kd [1] of 3.3 µM and a Mean enhancement of binding [5] of 23.

`CN1C(=O)CCC1c1cccnc1` (stereo not given) gave a Kd [1] of 4700 µM and a Kd [7] of 0.62 µM.

`CCCc1ccccn1` gave a Kd [1] of 1.7 µM and a Mean enhancement of binding [8] of 15.2.

`CC1CCNCC1` gave a Kd [1] of 3900 µM and a Mean enhancement of binding [6] of 6.1.

Work on `CC1CCCCN1` (stereo not given) yielded a Kd [1] of 3200 µM and a Kd [11] of less than 0.0001 µM.

With `CCCC1CCCCN1` (stereo not given) the Kd [1] was 97 µM.

`C1CCNCC1` [PIPERIDINE] gave a Kd [1] of 0.12 µM, a Kd [12] of 69 µM and a Mean enhancement of binding [13] of 10.3.

`CCc1ccccn1` was tested, and the Kd [1] was 100 µM and the Mean enhancement of binding [5] was 10.9.

With `CN1[C@@H](CC(=O)c2ccccc2)CCC[C@H]1C[C@H](O)c1ccccc1` the Mean enhancement of binding [14] was 18.2.

For `CC1CCCNC1` (stereo not given), the Kd [1] was 890 µM and the Mean enhancement of binding [6] was 5.2.

Compound `CN1CCC[C@H]1c1cccnc1` has a Mean enhancement of binding [15] of 4.7.

With `C1CCNC1` [PYRROLIDINE] the Mean enhancement of binding [5] was 4.5.

For `Cc1ccncc1`, the Kd [1] was 2200 µM and the Mean enhancement of binding [6] was 6.6.

Compound `C[N+](C)(C)CCOC(N)=O` has a Mean enhancement of binding [16] of 15.

For `ON1CCCCC1`, the Kd [1] was 6000 µM and the Mean enhancement of binding [17] was 8.5.
